Calls of active or inactive are those of the source.

Data set [1] can be described thus: Terminal elimination half life in Sprague-Dawley rat at 1 mg/kg, iv by LC/MS analysis. In kind it is ADME, organism-based. The arrangement: dose 1 mg/kg, route intravenous. The conditions noted are these: in vivo. The procedure, abridged: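 Male Sprague-Dawley rats dosed orally at 3 mg/kg as a suspension and intravenously at 1 mg/kg as a bolus. Plasma levels quantified by LC/MS. Oral AUC and Cmax dose-normalized to 1 mg/kg. Means ± SD of three individual experiments.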

The species named for a further data set is Homo sapiens. The data set is described as follows: Selectivity for human recombinant cathepsin S over human cathepsin H.
For data set [2], the species on record is Rattus norvegicus. Nature of the data set: Reversal of neuropathic mechanical hyperalgesia in Wistar rat sciatic nerve ligation model with cathepsin S cysteine 137 mutation. It is filed as functional, organism-based.
For another data set, the target named is Cathepsin S (Mus musculus, UniProt O70370). Nature of the data set: Inhibition of mouse cathepsin S by fluorescence assay. The procedure, abridged:
(§1)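 Recombinant rat cathepsins K, L, S (137Gly and 137Cys forms) and mouse cathepsin S in a fluorescence assay. Substrates: Z-Phe-Arg-MCA for K and L, Z-Leu-Leu-Arg-MCA for S. IC50 reported as means ± SD of three experiments.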

In the next data set the target is Cytochrome P450 2C9 (Homo sapiens, UniProt P11712). The data set is described as follows: Inhibition of CYP2C9 at 10 uM. In kind it is ADME. In short, it runs like this:
(§2)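 Tested against a panel of cytochrome P450 enzymes at a maximum concentration of 10 µM.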

In the next data set the target is Cathepsin B (Homo sapiens, UniProt P07858). The data set is described as follows: Inhibition of human cathepsin B.
In a further data set the target is T1, Procathepsin L (Rattus norvegicus, UniProt P07154).
T1 sequence (P07154 whole entry): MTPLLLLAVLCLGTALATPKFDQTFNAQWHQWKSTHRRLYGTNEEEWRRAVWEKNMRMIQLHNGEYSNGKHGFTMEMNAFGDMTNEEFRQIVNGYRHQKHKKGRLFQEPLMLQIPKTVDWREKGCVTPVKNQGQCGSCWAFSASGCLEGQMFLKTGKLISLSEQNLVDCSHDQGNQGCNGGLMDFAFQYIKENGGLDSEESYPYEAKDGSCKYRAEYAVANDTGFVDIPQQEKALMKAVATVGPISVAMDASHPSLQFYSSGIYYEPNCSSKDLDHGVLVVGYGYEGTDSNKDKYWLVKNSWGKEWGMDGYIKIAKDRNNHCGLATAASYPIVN
Nature of the data set: Inhibition of rat cathepsin L by fluorescence assay. In short, it runs like this:
as §1

A further data set has as its target Cytochrome P450 3A4 (Homo sapiens, UniProt P08684). The data set is described as follows: Inhibition of CYP3A4 at 10 uM. In kind it is ADME. In short, it runs like this:
as §2

The subject of data set [3] is Rattus norvegicus. The data set is described as follows: Reversal of neuropathic mechanical hyperalgesia in Wistar rat sciatic nerve ligation model assessed as paw withdrawal threshold at 30 mg/kg, po administered twice daily for 5 days after 3 hrs. It is filed as functional. The procedure, abridged: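 Partial sciatic nerve ligation in Wistar rats genotyped as 137Gly cathepsin S, with established mechanical hyperalgesia. Oral dosing in 0.5% methylcellulose/water; repeat regimen twice daily for 5 days, paw withdrawal thresholds 3 h post-dose. 6 animals/group; % reversal of hyperalgesia, mean ± SEM; ANOVA with Tukey's HSD versus vehicle.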

The target in the next data set is T2, Cathepsin K (Rattus norvegicus, UniProt O35186).
T2 sequence (O35186 whole entry): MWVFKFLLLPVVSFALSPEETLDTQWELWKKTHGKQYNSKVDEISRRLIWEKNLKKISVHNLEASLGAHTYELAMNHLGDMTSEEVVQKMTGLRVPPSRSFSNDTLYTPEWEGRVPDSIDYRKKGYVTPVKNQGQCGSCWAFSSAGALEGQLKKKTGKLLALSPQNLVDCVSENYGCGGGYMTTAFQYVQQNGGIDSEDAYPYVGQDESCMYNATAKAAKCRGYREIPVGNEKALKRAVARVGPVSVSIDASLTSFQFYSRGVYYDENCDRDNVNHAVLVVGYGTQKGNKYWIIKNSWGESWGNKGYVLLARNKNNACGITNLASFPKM
The data set is described as follows: Inhibition of rat cathepsin K by fluorescence assay. In short, it runs like this: as §1

Chain of Cathepsin S (O70370 whole entry): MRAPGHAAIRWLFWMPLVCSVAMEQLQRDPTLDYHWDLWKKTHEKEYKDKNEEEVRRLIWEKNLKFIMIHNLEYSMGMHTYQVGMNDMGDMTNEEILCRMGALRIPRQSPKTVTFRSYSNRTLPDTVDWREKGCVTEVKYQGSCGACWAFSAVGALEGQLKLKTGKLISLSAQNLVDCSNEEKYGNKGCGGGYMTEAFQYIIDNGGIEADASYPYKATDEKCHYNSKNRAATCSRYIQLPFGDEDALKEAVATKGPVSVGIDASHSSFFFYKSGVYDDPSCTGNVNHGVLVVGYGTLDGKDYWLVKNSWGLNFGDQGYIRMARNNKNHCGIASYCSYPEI
Chain of Cytochrome P450 3A4 (P08684 whole entry): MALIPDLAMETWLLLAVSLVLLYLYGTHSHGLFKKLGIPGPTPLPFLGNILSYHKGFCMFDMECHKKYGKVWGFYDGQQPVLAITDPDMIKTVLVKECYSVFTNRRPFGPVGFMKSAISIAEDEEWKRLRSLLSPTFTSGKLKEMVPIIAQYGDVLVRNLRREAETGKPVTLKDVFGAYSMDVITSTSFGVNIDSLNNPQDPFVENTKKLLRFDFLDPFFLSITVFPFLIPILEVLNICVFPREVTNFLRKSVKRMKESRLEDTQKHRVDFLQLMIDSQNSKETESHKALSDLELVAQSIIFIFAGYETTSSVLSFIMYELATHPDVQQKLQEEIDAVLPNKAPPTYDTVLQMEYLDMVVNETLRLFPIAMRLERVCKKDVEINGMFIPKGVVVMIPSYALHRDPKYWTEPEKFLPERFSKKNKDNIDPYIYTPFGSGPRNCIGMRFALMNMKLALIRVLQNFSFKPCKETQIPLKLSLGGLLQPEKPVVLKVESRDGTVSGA
Chain of Cytochrome P450 2C9 (P11712 whole entry): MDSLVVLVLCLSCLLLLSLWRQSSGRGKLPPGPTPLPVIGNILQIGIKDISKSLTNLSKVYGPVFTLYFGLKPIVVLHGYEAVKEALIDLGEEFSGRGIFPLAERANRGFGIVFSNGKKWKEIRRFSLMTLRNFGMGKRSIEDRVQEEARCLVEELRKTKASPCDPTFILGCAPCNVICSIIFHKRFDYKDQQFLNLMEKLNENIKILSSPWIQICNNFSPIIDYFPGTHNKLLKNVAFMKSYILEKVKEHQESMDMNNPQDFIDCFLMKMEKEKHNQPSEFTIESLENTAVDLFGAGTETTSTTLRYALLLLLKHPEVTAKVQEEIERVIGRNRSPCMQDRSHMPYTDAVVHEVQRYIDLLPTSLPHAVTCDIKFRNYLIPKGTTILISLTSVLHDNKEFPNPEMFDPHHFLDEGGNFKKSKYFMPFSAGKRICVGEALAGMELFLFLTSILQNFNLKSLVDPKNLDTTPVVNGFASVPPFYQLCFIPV

With `CC(=O)N1CCN(c2ccc(OCc3cc4cnc(C#N)nc4n3CCC3CCC(F)(F)CC3)cc2)CC1`, the half-life in data set [1] was 42 min. Also, the Activity is > 100 in the data set listed under Homo sapiens, “Not Active” on Cytochrome P450 2C9, “Not Active” at Cytochrome P450 3A4 and 40% in the data set with Rattus norvegicus [3]. The result in the data set listed under Rattus norvegicus [2] was inactive. The concentration for half-maximal inhibition (IC50) against Cathepsin S is 0.02 µM; against Cathepsin B, > 30 µM; at Procathepsin L, > 10 µM; against Cathepsin K it was > 10 µM.

For the origin of these results see ChEMBL document CHEMBL1140079, “Discovery of orally bioavailable cathepsin S inhibitors for the reversal of neuropathic pain” (J Med Chem, 2008).
